Data as given in paper PMC3969656 (Pharmacognosy Magazine, 2014).

Columns and labels:
[1] = ref Park et al., 21, cited from earlier work
[2] = Stability of analytes in rat plasma QC samples and postpreparative stability; format: in vitro ADME; settings: for Stability in rat plasma, recovered percentage: QC samples (0.1, 0.5, and 5.0 μg/mL); for Postpreparative stability: prepared samples, 24 h storage at 4°C
Outline: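 Drug-free rat plasma was spiked to give QC samples at 0.1, 0.5 and 5.0 μg/mL. Samples were stored at room temperature or -20°C. For postpreparative stability, extracted samples were held at 4°C. Samples were extracted with acetonitrile plus isoliquiritin IS and quantified by C18 water/acetonitrile gradient HPLC-UV at 330 nm. Results are given as percent recovered.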

[3] = 12 h storage at room temperature

| Stability in rat plasma, recovered percentage ([2]; 4-weeks storage at -20°C) | Stability in rat plasma, recovered percentage [2, 3] | Postpreparative stability [2] | SMILES | Plasma level after intravenous administration ([1]; intravenous administration of decursin) | Hepatic first-pass metabolism [1] |
| --- | --- | --- | --- | --- | --- |
| – | – | – | CC(C)=CC(=O)O[C@H]1Cc2cc3ccc(=O)oc3cc2OC1(C)C [decursin] | rapidly decreased | extensive hepatic first-pass metabolism |
| 99.0 ± 4.4% | 97.8 ± 7.1% | 100.5 ± 6.1% | CC(C)(O[C@@H]1O[C@H](CO)[C@@H](O)[C@H](O)[C@H]1O)[C@H]1Cc2cc3ccc(=O)oc3cc2O1 [Nodakenin, nodakenin] | – | – |
| 100.9 ± 5.9% | 89.9 ± 10.6% | 97.8 ± 5.4% | CC1(C)Oc2cc3oc(=O)ccc3cc2C[C@@H]1O [Decursinol, decursinol] | – | – |
